High-throughput results deposited in PubChem by several laboratories.
A selection: hits, their analogues and other compounds. The true share with any hit is near 2.5%.
SUMO1 PPI mod: modulators of SUMO1 protein-protein interactions, primary screen, biochemical, uHTS; SUMO1 binding to a labelled peptide, TR-FRET, 1 h; inhibition, % at 20 µM; 0.33% of 360,000 active; AID 602429, 2012; in the data active means inhibition above about 37%
Target sequence (P63165 whole entry, looked up): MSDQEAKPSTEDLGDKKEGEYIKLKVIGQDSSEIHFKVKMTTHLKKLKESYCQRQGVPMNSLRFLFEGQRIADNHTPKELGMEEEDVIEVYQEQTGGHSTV
DNMT1 inh: human DNMT1 methyltransferase inhibitors, primary screen, biochemical, molecular beacon, fluorescence, HinP1I cleavage, uHTS | DNA (cytosine-5)-methyltransferase 1 (Homo sapiens), P26358 | inhibition (reported as % activation of signal), % at 10 µM | 0.83% of 360,000 active; in the data active means inhibition above about 50%
MBD2 DNA inh: inhibitors of MBD2 binding to methylated DNA, primary screen, biochemical, TR-FRET, DNA-binding domain, human | MBD2 binding to methylated oligonucleotide | 0.31% of 370,000 active | Methyl-CpG-binding domain protein 2 (Homo sapiens), Q9UBB5 | inhibition, % at 4.4 µM; in the data active means inhibition above about 13%
NS3 helicase inh: inhibitors of HCV NS3 helicase, primary screen, biochemical, Cy5 molecular beacon fluorescence. 0.56% of 290,000 active. AID 1800, 2009. Hepatitis C virus NS3 helicase. inhibition, % at 10.9 µM. NS3 helicase DNA unwinding;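 active means inhibition above the mean of all tested compounds plus 3 SD, set per campaign, cut at about 35% in these data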;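 further: 0% = DMSO wells and 100% = thioflavine S control wells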
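System: Hepatitis C virus NS3 helicase domain fragment enzyme | Reagent: Annealed dual-labelled DNA beacon duplex, ATP-started | Compound dosing: 10.9 µM single point, 0.8% DMSO | Incubation: 1 h reaction at 25 °C, ATP-initiated | Technique: Cy5 fluorescence | Evaluation: Percent inhibition from t60/t0 fluorescence ratio | Benchmarks: Low DMSO, high thioflavine S at 110 µM | Replication: Singlicate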
DSG3 Ab inh: inhibitors of pemphigus antibody binding to DSG3, primary screen, biochemical, bead-based, flow cytometry, scFv-GFP; 0.48% of 310,000 active; binding (percent of control), % at 10 µM; DSG3-coupled beads, scFv-anti-DSG3-GFP binding; hits give low values; Desmoglein-3 (Homo sapiens), P32926;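 active means binding more than 3 SD below its plate's average and above zero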;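 further: hits lower antibody fragment binding to DSG3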
UHRF1 MBD2 ctr: UHRF1 methylated DNA binding inhibitors, primary screen, counter-screen for MBD2 inhibitor project, biochemical, TR-FRET, human UHRF1, single concentration; UHRF1 binding to methylated oligo; 0.75% of 370,000 active; inhibition, % at 4.4 µM; E3 ubiquitin-protein ligase UHRF1 (Homo sapiens), Q96T88; in the data active means inhibition above about 21%;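 further: UHRF1 SRA domain binding a hemimethylated CpG hairpin DNA probe; 0% = median of test compound wells and 100% = reference inhibitor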
Active calls of the source: *; . = not tested or not shown.

SMILES	SUMO1 PPI mod	DNMT1 inh	MBD2 DNA inh	NS3 helicase inh	DSG3 Ab inh	UHRF1 MBD2 ctr
O=C(NC(=S)Nc1cccc(C(F)(F)F)c1)c1ccc2nonc2c1	-26.5	3.3	3.2	2.1	96.5	-0.6
COc1ccc(NC(=O)CSc2nnnn2Cc2ccccc2)cc1	1.8	-5.1	-12.0	-0.6	64.6*	-1.2
COc1ccc(-c2csc(/C(C#N)=C\c3ccc(OC)c([N+](=O)[O-])c3)n2)cc1	-1.4	3.6	1.0	9.5	95.0	-1.4
COC(=O)c1ccccc1NC(=O)CSc1nc(N)cc(=O)[nH]1	6.4	47.4	1.8	5.8	55.6*	1.1
COc1cccc(NC(=O)CSCc2cc(=O)n3ccsc3n2)c1	0.4	4.6	.	1.5	101.2	.
CCn1c(=O)c(C(=O)NNS(=O)(=O)c2ccc(Br)cc2)c(O)c2ccccc21	19.7	-6.0	2.9	12.4	102.7	35.3*
Cc1cc(C)c(S(=O)(=O)c2ccccc2)c(OC(=O)c2c(Cl)cc(Cl)cc2Cl)n1	41.6*	-7.1	1.3	-8.8	.	8.5
O=C(NCC(F)(F)F)Nc1ccccn1	3.2	-0.8	0.0	4.4	102.9	-3.3
O=C1Nc2ccccc2/C1=C/c1cccnc1	-6.9	-1.8	-6.0	-1.1	112.5	7.7
CCCOc1ccc(CCCN=C(N)N)cc1Cl	-3.2	-1.3	1.8	-27.1	111.6	-1.7
COc1ccc2nc(NC(=O)c3sc4nc(C)cc(C)c4c3N)sc2c1	10.1	-9.8	4.0	12.2	73.8*	-0.2
CCOC(=O)C1(C)C=C(Nc2ccc(OC)cc2)C(=O)N1c1ccc(OC)cc1 (stereo not given)	-2.6	31.2	-5.8	3.0	97.0	-3.6
O=C1C=C(Nc2ccc(O)cc2)CC(c2ccco2)C1 (stereo not given)	0.0	-8.2	-3.3	17.5	103.3	-3.6
O=C1c2ccc3c4c(ccc(c24)C(=O)N1c1ccc(O)cc1)C(=O)N(c1ccc(O)cc1)C3=O	88.2*	13.0	-0.9	0.9	102.2	5.1
Cc1cccc(NC(=O)CSc2nc3[nH]c(=O)cc(O)c3s2)c1	7.0	31.2	0.1	.	104.3	-1.2
Cc1cccc2c(=O)c(C(=O)N3CCCCCC3)c[nH]c12	2.8	3.8	10.5	7.2	.	22.5*
O=C(CNC(=O)c1ccccc1)N/N=C/C=C/c1ccccc1	-27.4	0.7	-2.4	5.0	102.6	-4.3
Fc1ccc(Nc2nc(-c3ccncc3)cs2)cc1	-10.9	0.1	4.8	-1.4	.	28.1*
O=C1C=C(N2CCOCC2)c2ccccc2C1=O	39.9*	81.7*	-11.8	2.1	183.3	2.2
COC(=O)c1ccc(/C=C/C(=O)OCC(=O)c2ccc[nH]2)cc1	-5.0	-6.9	0.0	.	.	-2.0
O=C(CN(Cc1ccccc1)C(=O)CCC(=O)Nc1nccs1)NCC1CCCO1 (stereo not given)	3.6	-1.8	7.5	4.5	0.3*	2.3
CC1=C(C(=O)N(C)C)CC(CC(=O)NC2CC2)C(=O)N1CCC1=CCCCC1 (stereo not given)	4.2	3.3	3.8	.	107.3	-0.1
COc1cccc(C2c3c(oc4ccccc4c3=O)C(=O)N2CCCN2CCOCC2)c1OC (stereo not given)	-0.5	-0.1	-5.2	.	104.6	50.4*
Cc1cc(S(=O)(=O)n2cnc3cc([N+](=O)[O-])ccc32)ccc1Cl	-7.1	-1.9	-1.3	3.2	115.7	2.1
O=C(Nc1ccncc1)c1ccc2c(c1)C(=O)N(C1CCCCC1)C2=O	-22.2	-1.4	0.7	4.7	110.1	25.9*
COc1ccc(C(=O)Cn2nnc(-c3ccccc3-n3cnnn3)n2)cc1	-1.6	2.7	-0.3	-11.2	99.1	34.3*
COc1ccc(N(CC(=O)Nc2ccccc2C)S(=O)(=O)c2ccccc2[N+](=O)[O-])c(OC)c1	-1.7	-4.8	2.7	-7.1	24.3*	-0.9
Cc1ccc(NC(=O)Cc2ccc([N+](=O)[O-])cc2)c(Br)c1	-5.0	9.4	3.3	15.9	6.2*	3.0
Cc1cc(C)cc(NC(=O)Nc2cc(-c3ccccc3)nn2C)c1	2.6	2.4	-1.4	-23.7	.	-3.5
